These results are taken from ChEMBL document CHEMBL1926522, “PEG-SO(3)H catalyzed synthesis and cytotoxicity of α-aminophosphonates” (Eur J Med Chem, 2012).

Molecules are shown by their SMILES.

Series [1] has as its system K562. The series is described as follows: Cytotoxicity against human K562 cells after 24 hrs by MTT assay. The format is functional, cell-based. The conditions noted are these: K562, 24 h. A digest of the protocol:
(§1)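 Cells from NCCS Pune, grown in RPMI-1640 with 10% heat-inactivated FBS, penicillin/streptomycin and glutamine at 37 °C, 5% CO2. Cells were washed with PBS and exposed for 24 h, first at 1, 10 and 100, then at 2–64. MTT (5 mg/mL in PBS) added for 2 h, then DMSO. IC50 read graphically from concentration vs % inhibition plot. Each point is the average of two determinations.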
(In general: Tetrazolium dyes change colour on reduction, which living cells bring about.)

In series [2] the test system is COLO 205. As to the kind of experiment: Cytotoxicity against human COLO205 cells after 24 hrs by MTT assay. It counts as functional, cell-based. The conditions noted are these: COLO 205, 24 h. An outline of the steps:
as §1

The test system of series [3] is K562. As to the kind of experiment: Growth inhibition of human K562 cells at 1 uM after 24 hrs by MTT assay relative to control. It counts as functional. As to conditions: K562, 24 h, read-out: GI. An outline of the steps:
(§2)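 Exponentially growing cells in RPMI-1640 with 10% heat-inactivated FBS, 37 °C, 5% CO2. Treated 24 h at the single stated concentration. MTT (5 mg/mL in PBS) added for 2 h at 37 °C, then DMSO. Percent proliferation inhibition was calculated versus control. Independent experiments in duplicate, values averaged from two determinations.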

For series [4], the system named is K562. As to the kind of experiment: Growth inhibition of human K562 cells at 10 uM after 24 hrs by MTT assay relative to control. The format is functional. The conditions noted are these: K562, 24 h, read-out: GI. A digest of the protocol: as §2
For series [5], the system named is COLO 205. The series is described as follows: Growth inhibition of human COLO205 cells at 1 uM after 24 hrs by MTT assay relative to control. It counts as functional. As to conditions: COLO 205, 24 h, read-out: GI. A digest of the protocol:
as §2

In series [6] the test system is COLO 205. As to the kind of experiment: Growth inhibition of human COLO205 cells at 10 uM after 24 hrs by MTT assay relative to control. The format is functional. The conditions noted are these: COLO 205, 24 h, read-out: GI. An outline of the steps:
as §2

A short description of series [7]: Growth inhibition of human HEK293 cells at 1 uM after 24 hrs by MTT assay relative to control. It counts as cell-based. As to conditions: read-out: GI. An outline of the steps:
as §2

A short description of series [8]: Growth inhibition of human HEK293 cells at 10 uM after 24 hrs by MTT assay relative to control. The format is cell-based. The conditions noted are these: read-out: GI. An outline of the steps:
as §2

Series [9] in a line: Lipophilicity, log P of the compound. The format is physicochemical. The conditions noted are these: octanol/water.

The term IC50 denotes the concentration that inhibits the measured activity by half. As usually defined, the logP is a log measure of how a compound divides between an organic and an aqueous phase.

Consider `CCOP(=O)(OCC)C(Nc1nc2ccccc2s1)c1ccc(-c2ccncc2)cc1` (configuration not stated), for which the IC50 in series [1] is 35 µM; in [2], 15 µM. Further, the inhibition of growth at 1 µM came out at 0% in series [3] and 36.6% in series [5]. The inhibition of growth at 10 µM turned out to be 15.7% in series [4] and 41% in [6]. Moreover, the inhibition at 24 h, 1 µM in [7] was determined as 2.5%. Moreover, in series [8], the inhibition at 24 h, 10 µM was 2.5%.
With `CCOP(=O)(OCC)C(Nc1nc2ccc([N+](=O)[O-])cc2s1)c1ccc(-c2ccncc2)cc1` (configuration not stated), the IC50 in [1] is 31 µM; in series [2] it was 10 µM. In addition, the inhibition of growth at 1 µM in [3] was determined as 0.9%; in series [5] it was 34.4%. For the same compound, the figures for the inhibition of growth at 10 µM in [4] and in [6] were 18.9% and 48.1%, respectively. The inhibition at 24 h, 1 µM in [7] amounted to 0%. In addition, in series [8], the inhibition at 24 h, 10 µM is 0.3%.
As for `CCOP(=O)(OCC)C(NCc1cccnc1)c1ccc(-c2ccncc2)cc1` (configuration not stated), the IC50 in [1] is 10 µM; in series [2], 8 µM. The figures for the inhibition of growth at 1 µM in [3] and in series [5] were 26% and 27.6%, respectively. The values for the inhibition of growth at 10 µM in series [4] and in series [6] were 48.4% and 60.1%, respectively. Further, the inhibition at 24 h, 1 µM in series [7] is 3.1%. For the same compound, the inhibition at 24 h, 10 µM in [8] is 3.6%. Further, the logP in [9] is 4.55.
`CCOP(=O)(OCC)C(Nc1ccc(Cl)c([N+](=O)[O-])c1)c1ccc(-c2ccncc2)cc1` (configuration not stated): the IC50 was 19 µM in series [1] and 12 µM in [2]. For the same compound, the results for the inhibition of growth at 1 µM in series [3] and in [5] were 14.3% and 35%, respectively. For the same compound, the inhibition of growth at 10 µM in series [4] is 24.9%; in [6], 45.1%. Further, the inhibition at 24 h, 1 µM in series [7] was 1.2%. Moreover, the inhibition at 24 h, 10 µM in series [8] was found to be 3.4%.
As to `CCOP(=O)(OCC)C(Nc1ccccc1)c1ccc(-c2ccncc2)cc1` (configuration not stated), the IC50 in [1] is > 100 µM; in series [2], 18 µM. Also, the inhibition of growth at 1 µM in series [3] was found to be 0%; in series [5] it was 18.1%. The inhibition of growth at 10 µM in series [4] stood at 0%; in series [6] it was 31%. The inhibition at 24 h, 1 µM in [7] came out at 0%. The inhibition at 24 h, 10 µM in series [8] amounted to 0%.
In the case of `CCOP(=O)(OCC)C(Nc1cccc([N+](=O)[O-])c1)c1ccc(-c2ccncc2)cc1` (configuration not stated), the IC50 came to 20 µM in series [1] and 14 µM in series [2]. Besides, the values for the inhibition of growth at 1 µM in series [3] and in series [5] were 0% and 39.5%, respectively. The inhibition of growth at 10 µM worked out at 25.8% in [4] and 41.1% in series [6]. In addition, the inhibition at 24 h, 1 µM in series [7] stood at 0%. In addition, the inhibition at 24 h, 10 µM in series [8] was determined as 1.2%.
As to `CCOP(=O)(OCC)C(Nc1cccc(Br)c1)c1ccc(-c2ccncc2)cc1` (configuration not stated), the IC50 in series [1] was found to be 10 µM; in series [2], 5 µM. Also, the values for the inhibition of growth at 1 µM in series [3] and in series [5] were 41.7% and 31.3%, respectively. The inhibition of growth at 10 µM is 53.8% in series [4] and 71.6% in [6]. The inhibition at 24 h, 1 µM in series [7] was 1%. Further, in [8], the inhibition at 24 h, 10 µM came out at 2.3%. In series [9], this compound yielded a logP of 5.72.
For the compound `CCOP(=O)(OCC)C(Nc1nccs1)c1ccc(-c2ccncc2)cc1` (configuration not stated), the IC50 came to 24 µM in series [1] and 10 µM in series [2]. The results for the inhibition of growth at 1 µM in series [3] and in [5] were 0% and 37.1%, respectively. For the same compound, the inhibition of growth at 10 µM was 24% in series [4] and 47.9% in [6]. In addition, the inhibition at 24 h, 1 µM in series [7] came out at 1%. In addition, in series [8], the inhibition at 24 h, 10 µM amounted to 2.5%.
On to `CCOP(=O)(OCC)C(Nc1ccc(F)c(Cl)c1)c1ccc(-c2ccncc2)cc1` (configuration not stated), for which the IC50 was determined as 22 µM in series [1] and 10 µM in [2]. Further, the inhibition of growth at 1 µM in series [3] came out at 26%; in series [5], 44.5%. In addition, the inhibition of growth at 10 µM amounted to 26.2% in series [4] and 47% in series [6]. Besides, the inhibition at 24 h, 1 µM in series [7] came out at 0.2%. In [8], the inhibition at 24 h, 10 µM worked out at 1.2%.
With `CCOP(=O)(OCC)C(Nc1ccncc1)c1ccc(-c2ccncc2)cc1` (configuration not stated), the IC50 was determined as 32 µM in [1] and 10 µM in series [2]. Further, the inhibition of growth at 1 µM in [3] worked out at 0%; in [5], 14%. Besides, the inhibition of growth at 10 µM in [4] worked out at 15.7%; in [6], 53.4%. Besides, the inhibition at 24 h, 1 µM in series [7] was 0.5%. Also, the inhibition at 24 h, 10 µM in series [8] came out at 1.9%.
